This passage reports Activity, Ki and inhibition results from ChEMBL document CHEMBL1142768, “2-(2-Furanyl)-7-phenyl[1,2,4]triazolo[1,5-c]pyrimidin-5-amine analogs as adenosine A2A antagonists: the successful reduction of hERG activity. Part 2” (Bioorg Med Chem Lett, 2005).

For series [1], the system named is Rattus norvegicus. The experiment in a line: Percent reduction of cataleptic effect in rat upon dosing at 3 mg/kg; 28/0. It is filed as functional. On the set-up: scale not given: the % may be the effect or the level left.
Series [2] can be described thus: Inhibitory constant against Adenosine A2A receptor using [3H]SCH-58261 as radio ligand. On the set-up: species or system Homo sapiens. The procedure, abridged: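 Radioligand binding at the adenosine A2A receptor, run in duplicate; Ki reported as the mean of the duplicates.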
Another series has as its target hERG (KCNH2) (Homo sapiens, UniProt Q12809). Kind of series: Percent inhibition of hERG by rubidium efflux FLIPR assay at concentration of 5 ug/mL. The series is classed as toxicity.
Series [3] has as its system Rattus norvegicus. The experiment in a line: Percent reduction of cataleptic effect in rat upon dosing at 3 mg/kg; 55/40. It is filed as functional. On the set-up: scale not given: the % may be the effect or the level left.
The subject of series [4] is Rattus norvegicus. The experiment in a line: Percent reduction of cataleptic effect in rat upon dosing at 3 mg/kg; 19/46. The series is classed as functional. On the set-up: scale not given: the % may be the effect or the level left.
The subject of series [5] is Rattus norvegicus. Kind of series: Percent reduction of cataleptic effect in rat upon dosing at 3 mg/kg; 10/12. On the set-up: scale not given: the % may be the effect or the level left. It is filed as functional.
For series [6], the system named is Rattus norvegicus. Kind of series: Percent reduction of cataleptic effect in rat upon dosing at 3 mg/kg; 23/47. It is filed as functional. On the set-up: scale not given: the % may be the effect or the level left.
Series [7] deals with Rattus norvegicus. Kind of series: Percent reduction of cataleptic effect in rat upon dosing at 3 mg/kg; 34/43. It is filed as functional. On the set-up: scale not given: the % may be the effect or the level left.
Series [8] deals with Rattus norvegicus. Kind of series: Percent reduction of cataleptic effect in rat upon dosing at 3 mg/kg; 45/20. On the set-up: scale not given: the % may be the effect or the level left. The series is classed as functional.
The test system of series [9] is Rattus norvegicus. The experiment in a line: Percent reduction of cataleptic effect in rat upon dosing at 3 mg/kg; 0/23. It is filed as functional. On the set-up: scale not given: the % may be the effect or the level left.
The subject of series [10] is Rattus norvegicus. Kind of series: Percent reduction of cataleptic effect in rat upon dosing at 3 mg/kg; 23/32. It is filed as functional. On the set-up: scale not given: the % may be the effect or the level left.
Series [11] has as its system Rattus norvegicus. Kind of series: Percent reduction of cataleptic effect in rat upon dosing at 3 mg/kg; 36/59. It is filed as functional. On the set-up: scale not given: the % may be the effect or the level left.
The subject of series [12] is Rattus norvegicus. The experiment in a line: Percent reduction of cataleptic effect in rat upon dosing at 3 mg/kg; 13/13. It is filed as functional. On the set-up: scale not given: the % may be the effect or the level left.

Each structure is given as a SMILES string. pKi: −log10 of the molar value.

Sequence of hERG (KCNH2) (Q12809 whole entry): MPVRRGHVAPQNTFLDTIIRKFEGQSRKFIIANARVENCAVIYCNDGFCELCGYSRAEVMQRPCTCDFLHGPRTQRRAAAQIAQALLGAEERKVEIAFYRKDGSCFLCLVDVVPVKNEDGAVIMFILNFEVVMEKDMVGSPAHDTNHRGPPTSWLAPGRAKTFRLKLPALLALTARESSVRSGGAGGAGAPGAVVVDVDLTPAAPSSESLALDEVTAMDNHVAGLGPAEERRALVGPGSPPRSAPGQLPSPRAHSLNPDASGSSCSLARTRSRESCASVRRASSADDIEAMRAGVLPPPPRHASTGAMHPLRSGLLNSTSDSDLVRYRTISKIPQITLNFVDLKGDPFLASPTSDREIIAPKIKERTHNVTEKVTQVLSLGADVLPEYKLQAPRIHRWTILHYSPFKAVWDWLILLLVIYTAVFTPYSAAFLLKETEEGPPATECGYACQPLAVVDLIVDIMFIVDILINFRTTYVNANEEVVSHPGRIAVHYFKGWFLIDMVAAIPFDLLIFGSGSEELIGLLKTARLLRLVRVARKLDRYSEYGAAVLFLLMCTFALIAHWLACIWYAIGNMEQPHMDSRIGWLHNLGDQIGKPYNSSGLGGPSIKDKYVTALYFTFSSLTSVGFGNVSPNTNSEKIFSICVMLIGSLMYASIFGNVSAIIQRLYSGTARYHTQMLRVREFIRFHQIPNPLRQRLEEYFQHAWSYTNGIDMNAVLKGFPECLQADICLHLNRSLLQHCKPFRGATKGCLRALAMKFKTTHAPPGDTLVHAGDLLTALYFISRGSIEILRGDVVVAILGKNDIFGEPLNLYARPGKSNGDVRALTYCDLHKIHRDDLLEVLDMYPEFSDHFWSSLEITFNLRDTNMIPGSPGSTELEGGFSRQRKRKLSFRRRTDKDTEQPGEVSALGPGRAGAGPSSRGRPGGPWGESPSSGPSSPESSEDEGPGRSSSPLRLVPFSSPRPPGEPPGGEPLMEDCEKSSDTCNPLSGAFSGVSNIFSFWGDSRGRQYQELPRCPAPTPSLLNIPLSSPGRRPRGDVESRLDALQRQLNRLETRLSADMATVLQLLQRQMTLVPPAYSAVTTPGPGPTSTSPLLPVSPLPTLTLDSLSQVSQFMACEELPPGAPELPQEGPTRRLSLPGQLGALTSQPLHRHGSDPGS

As for `CC1CN(CC(=O)N2CCN(c3cccc(-c4cc5nc(-c6ccco6)nn5c(N)n4)c3)CC2)CCO1` (stereo not drawn), in the series on Rattus norvegicus [1], the Activity came out at 28%. In series [2], the pKi was 9.10. The inhibition at 5 ug/mL on hERG (KCNH2) is given as -3% (not active).
The compound `COCCOc1ccc(N2CCN(c3cccc(-c4cc5nc(-c6ccco6)nn5c(N)n4)c3)CC2)cc1` had a pKi in [2] of 9.00. Also, in the series with Rattus norvegicus [3], the Activity stood at 55%. Moreover, on hERG (KCNH2), the inhibition at 5 ug/mL is -4% (not active).
In [2], `Nc1nc(-c2cccc(N3CCNCC3)c2)cc2nc(-c3ccco3)nn12` gave a pKi of 8.24.
Same read-out and setting: the figure for `Nc1nc(-c2cccc(N3CCC(=O)CC3)c2)cc2nc(-c3ccco3)nn12` is 8.89.
With `COCCOc1cccc(N2CCN(c3cccc(-c4cc5nc(-c6ccco6)nn5c(N)n4)c3)CC2)c1`, in the series with Rattus norvegicus [4], the Activity turned out to be 46%. The pKi in series [2] is 8.64. Moreover, the inhibition at 5 ug/mL against hERG (KCNH2) came out at 3%.
Compound `CC(C)(C)CNC1CCN(c2cccc(-c3cc4nc(-c5ccco5)nn4c(N)n3)c2)CC1` came in with an Activity in the series with Rattus norvegicus [5] of 12%. Moreover, in series [2], the pKi was 7.74. Besides, the inhibition at 5 ug/mL against hERG (KCNH2) amounted to 9%.
In the series on Rattus norvegicus [6], `Nc1nc(-c2cccc(N3CCN(C(=O)CN4CCOCC4)CC3)c2)cc2nc(-c3ccco3)nn12` showed an Activity of 47%. Further, the negative logarithm of the Ki (pKi) in series [2] was 9.30. Further, at hERG (KCNH2), the inhibition at 5 ug/mL came to 5%.
On to `COCCOc1ccc(N2CCN(Cc3cccc(-c4cc5nc(-c6ccco6)nn5c(N)n4)c3)CC2)cc1`, for which the inhibition at 5 ug/mL at hERG (KCNH2) turned out to be 81%.
On to `CCCCOC(=O)N1CCN(c2cccc(-c3cc4nc(-c5ccco5)nn4c(N)n3)c2)CC1`, for which the pKi in series [2] was 9.30. The Activity in the series with Rattus norvegicus [7] is given as 43%. Further, at hERG (KCNH2), the inhibition at 5 ug/mL is reported as -3% (not active).
`Nc1nc(-c2cccc(N3CCC4(CC3)OCCO4)c2)cc2nc(-c3ccco3)nn12` showed a pKi in [2] of 9.40. For the same compound, at hERG (KCNH2), the inhibition at 5 ug/mL was 8%. The Activity in the series on Rattus norvegicus [8] was found to be 45%.
In the case of `CC(C)OC(=O)N1CCN(c2cccc(-c3cc4nc(-c5ccco5)nn4c(N)n3)c2)CC1`, the pKi in [2] is 9.00. The inhibition at 5 ug/mL at hERG (KCNH2) was 8%. In the series on Rattus norvegicus [9], this compound yielded an Activity of 23%.
`Nc1nc(-c2cccc(N3CCN(CCN4CCOCC4)CC3)c2)cc2nc(-c3ccco3)nn12` showed a pKi in series [2] of 8.89. This compound also had an Activity in the series on Rattus norvegicus [10] of 32%. For the same compound, the inhibition at 5 ug/mL against hERG (KCNH2) was found to be 13%.
Consider `COCCOc1cccc(N2CCN(Cc3cccc(-c4cc5nc(-c6ccco6)nn5c(N)n4)c3)CC2)c1`, for which the inhibition at 5 ug/mL at hERG (KCNH2) amounted to 68%.
In series [2], `Nc1nc(-c2cccc(N3CCC(N4CCOCC4)CC3)c2)cc2nc(-c3ccco3)nn12` had a negative logarithm of the Ki (pKi) of 9.10. The inhibition at 5 ug/mL at hERG (KCNH2) was found to be 1%. This compound also had an Activity in the series with Rattus norvegicus [11] of 59%.
Turning to `Nc1nc(-c2cccc(CO)c2)cc2nc(-c3ccco3)nn12`, the inhibition at 5 ug/mL against hERG (KCNH2) is 15%.
Take `CC(C)S(=O)(=O)N1CCN(c2cccc(-c3cc4nc(-c5ccco5)nn4c(N)n3)c2)CC1`: the Activity in the series on Rattus norvegicus [12] is 13%. For the same compound, the pKi in series [2] was 9.30. The inhibition at 5 ug/mL at hERG (KCNH2) was determined as 10%.
